Screening data: PubChem BioAssay, Broad Institute
An excerpt weighted towards active compounds, which were near 0.95% of everything screened.
CAL PDZ FP-1 = inhibitors of human CAL PDZ peptide binding; 330,000 tested, 0.02% active; purified CAL PDZ, TMR-peptide fluorescence polarization, 1 h; inhibition, % at 20 µM; Q9HD26;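 active = highest replicate inhibition of at least 40%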
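Material – purified CerCALP PDZ construct · Detection – FP readout, S and P plane fluorescence · Measure – percent inhibition from loss of millipolarization · Controls – unlabelled peptide for full inhibition, DMSO wells as neutral · Probe or stimulus – TMR-labelled reporter peptide T*-PRC34 bound in PDZ groove · Times – 1 h at RT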
PvdQ acylase = blocks Pseudomonas aeruginosa PvdQ acylase activity; purified PvdQ acylase, fluorescence plate reader; inhibition, % at 10 µM; 340,000 tested, 0.063% active; AID 488965; in the data active = inhibition above about 30%, passing the limit was not always enough
CAL PDZ FP-2 = blocks peptide binding to the human CAL PDZ domain | Q9HD26 | 300,000 tested, 0.92% active | purified CAL PDZ, TMR-peptide fluorescence polarization, 1 h | inhibition, % at 24.9 µM;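 active = mean inhibition of at least 30% with at least half of replicates also reaching 30%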
miR122 inh = inhibitors of miR-122 in Huh7 cells; Huh7 miR-122 Renilla luciferase sensor, 48 h; neutral wells = 0, positive control = 100; activation (reporter increase), % at 12.5 µM; 340,000 tested, 0.3% active; AID 602342;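 active = mean replicate activation score at least 90 and every replicate individually at or above 90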;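 also: higher luciferase means less miR-122 activity so hits act as miR-122 inhibitors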
Each line names hits and unclear results; the compound was inactive in the other large screens.

Cn1c(=O)c2sc3c(c2n(CC(=O)Nc2ccccc2)c1=O)COC(C)(C)C3	CAL PDZ FP-2 31
COc1ccc([N+](=O)[O-])cc1N(CC(=O)NCC1CCCO1)S(C)(=O)=O (stereo not given)	none
CSc1nc(-c2ccccc2)[nH]c(=S)c1C(C)=O	none
COc1ccc(Br)cc1CNC(=O)C1CCCN(S(C)(=O)=O)C1 (stereo not given)	none
COc1cc(C(=O)NCCNC(=O)C2CCCNC2=O)cc(OC)c1OC (stereo not given)	CAL PDZ FP-2 40 (no result: miR122 inh)
COc1cccc(S(=O)(=O)Nc2ccc(C(O)(C(F)(F)F)C(F)(F)F)cc2)c1	miR122 inh 129 (no result: CAL PDZ FP-1, PvdQ acylase, CAL PDZ FP-2)
CC1CCCCC1NC(=O)COC(=O)c1ccc(N(C)C)cc1 (stereo not given)	none
COC(=O)c1cc(S(=O)(=O)NCCN2CCN(c3ccccc3F)CC2)c[nH]1	CAL PDZ FP-2 47
COc1cccc(CNc2nc3cc(-c4ccc(OC)c(OC)c4)sc3c(=O)n2C)c1	none (no result: CAL PDZ FP-1, PvdQ acylase, CAL PDZ FP-2)
O=C1NC(=O)C(c2ccccc2)(C2CCCC2)N1 (stereo not given)	none (no result: miR122 inh)
CO[C@@H]1CN(C)C(=O)c2cc(NC(=O)c3ccc(F)cc3)ccc2OC[C@H](C)N(C(C)=O)C[C@@H]1C	none (no result: CAL PDZ FP-1, PvdQ acylase, CAL PDZ FP-2)
Fc1cnc(Cl)nc1NC1CCCCC1	none
CCOC(=O)C1=C(C)N=C2SC(CC)C(=O)N2C1c1cccc(F)c1 (stereo not given)	none
COc1ccc(CN(C)C[C@@H]2OCCCC[C@@H](C)Oc3ccc(NS(=O)(=O)c4ccccc4)cc3C(=O)N([C@@H](C)CO)C[C@@H]2C)cc1	none (no result: CAL PDZ FP-1, PvdQ acylase, CAL PDZ FP-2)
CC1CN(S(=O)(=O)c2ccc(CN3C(=O)c4cccnc4C3=O)s2)c2ccccc2O1 (stereo not given)	CAL PDZ FP-2 52
O=C(N/N=C/c1ccc(N2CCCC2)c([N+](=O)[O-])c1)c1cccnc1	none (no result: miR122 inh)
OC(COc1ccc(Cl)cc1)CN1CCC(Cc2ccccc2)CC1 (stereo not given)	none
Nc1nnc(SCC(=O)NC2CCCCC2)n1-c1ccccc1	none
Cc1cc(C)nc(N(C#N)Cc2cccc([N+](=O)[O-])c2)n1	PvdQ acylase 36, CAL PDZ FP-2 46 (no result: miR122 inh)
C[C@@H]1CN([C@@H](C)CO)C(=O)c2cc(NC(=O)Nc3ccccc3)ccc2O[C@@H]1CN(C)S(=O)(=O)c1ccc(Cl)cc1	none (no result: CAL PDZ FP-1, PvdQ acylase, CAL PDZ FP-2)
Cc1csc(SC(C)C(=O)NCc2ccc3c(c2)OCO3)n1 (stereo not given)	CAL PDZ FP-2 64
O=C1C2CCCN2C(=O)N1CCCCN1CCN(c2ccc(F)cc2)CC1 (stereo not given)	none
Cc1cc(C)c(NC(=O)CSc2nc(=O)n(CCN3CCOCC3)c3c2CCCC3)c(C)c1	none
COC(=O)[C@@H]1C[C@@H](C(=O)O)[C@H](C)C1(C)C	CAL PDZ FP-2 43 (no result: miR122 inh)
CC1CCN(Cc2c(C(=O)N/N=C/c3cc(Br)ccc3O)nnn2-c2nonc2N)CC1	none
O=C(NCCc1ccc(F)cc1)C(=O)NCC1CCCN1S(=O)(=O)c1cccs1 (stereo not given)	none (no result: CAL PDZ FP-2, miR122 inh)
Cc1ccc(Nc2nc(C(=O)NCc3ccco3)cs2)cc1	miR122 inh 162.4 (no result: CAL PDZ FP-2)
Cc1cccc(/C(N)=N/OC(=O)COc2ccccc2Cl)c1	none (no result: miR122 inh)
COc1ccc(C2(c3ccc(OC)cc3)NC(=O)N(CC(=O)Nc3ccc(C(N)=O)cc3)C2=O)cc1	none
O=C(CNS(=O)(=O)c1cccc(Br)c1)NCCCc1ccccc1	CAL PDZ FP-2 44.3 (no result: miR122 inh)
N/C(=N\O)c1ccccc1-n1cccc1	none
O=C(Cn1c(CO)nc2ccccc21)Nc1ccccc1Cl	none (no result: CAL PDZ FP-2, miR122 inh)
CCc1ccccc1N1C(=O)CC(Sc2nccc(C)n2)C1=O (stereo not given)	CAL PDZ FP-2 99.7 (no result: CAL PDZ FP-1)
Cc1ccccc1-c1cnc(C(O)c2ccc(F)c(F)c2)[nH]1 (stereo not given)	miR122 inh 93 (no result: CAL PDZ FP-1, PvdQ acylase, CAL PDZ FP-2)
CC1=C(C(=O)N(C)C)CC(CC(=O)NCc2ccco2)C(=O)N1CCC1=CCCCC1 (stereo not given)	none (no result: CAL PDZ FP-1, PvdQ acylase, CAL PDZ FP-2)
Cc1ccc(C)c(OCC(O)CN2CCC(Cc3ccccc3)CC2)c1 (stereo not given)	CAL PDZ FP-2 37
COCCn1c(SCc2ccc(F)cc2)nc2ccccc2c1=O	CAL PDZ FP-2 active (no result: miR122 inh)
CCOC(=O)C1=C(C)N=c2s/c(=C\c3ccncc3)c(=O)n2C1c1ccc2c(c1)OCO2 (stereo not given)	none
COc1ccc(OC)c(NS(=O)(=O)c2cccc3cccnc23)c1	none
O=C(O)c1ccc(-c2ccccn2)s1	none (no result: miR122 inh)
O=C(COC(=O)c1cccc(-n2cnnn2)c1)c1ccc(F)cc1	none (no result: miR122 inh)
COC(=O)c1sc(NC(=S)NNC(=O)c2c(Br)c(C)nn2C)c(C(=O)OC)c1C	none (no result: miR122 inh)
CCC(=O)NCc1cc(-c2nn(C)c(=O)c3ccccc23)ccc1C	none (no result: CAL PDZ FP-1)
CCOC(=O)CCSc1nc(-c2ccccc2)cc(C(F)(F)F)n1	none
CSc1cccc(CN2CCCC(CNC(=O)c3ccco3)C2)c1 (stereo not given)	CAL PDZ FP-2 146
COc1ccc(CN(C(=O)c2ccc(-c3ccccc3)[nH]2)C(C(=O)NCC2CCCO2)c2ccc(C)o2)cc1 (stereo not given)	miR122 inh 230
O=C(COc1ccc(Cl)cc1Cl)Nc1ccc(CN2CCOCC2)cc1	CAL PDZ FP-2 83.9
COC(=O)C(C(=O)OC)=C(/C=C/N(C)C)N(C)C	CAL PDZ FP-2 46
COc1ccc(N2CCN(C(=O)c3csc4ccccc34)CC2)cc1	miR122 inh 162 (no result: CAL PDZ FP-2)
CCOC(=O)c1ccc([N+](=O)[O-])c(CS(=O)(=O)c2ccc(Cl)cc2)c1	none
COc1cc(/C=N/NC(=S)NCC2CCCO2)cc(OC)c1OC (stereo not given)	CAL PDZ FP-2 36 (no result: miR122 inh)
COc1ccc(Cn2c(=O)n(Cc3ccco3)c(=N)c3c4c(sc32)COC(C)(C)C4)cc1	CAL PDZ FP-2 59
O=C(CS(=O)(=O)c1ccccc1)c1cc2cc(F)ccc2oc1=O	CAL PDZ FP-2 79
OC[C@@H]1CN(Cc2ccc(Cl)cc2)C[C@H](n2cnc3c(Nc4ccccc4)ncnc32)O1	none (no result: CAL PDZ FP-1, PvdQ acylase, CAL PDZ FP-2)
Cc1cccc(Nc2nnc(SCC(=O)NC3CCCc4ccccc43)s2)c1 (stereo not given)	none
Cc1ccc(C(C#N)c2ccc(Cl)nn2)cc1 (stereo not given)	PvdQ acylase 85.8 (no result: miR122 inh)
COc1ccc(NC(=O)NC2(C(=O)N3CCCCCC3)CCCCC2)cc1	none
CC1CCC(NC(=O)CCN2C(=O)C3CC=CCC3C2=O)CC1 (stereo not given)	CAL PDZ FP-2 67 (no result: miR122 inh)
CCOC(=O)Nc1ccc(Oc2ccccc2)cc1	none
COc1cc(-c2cc(C(=O)N3CCCCCC3)c3ccccc3n2)cc(OC)c1OC	none
CN(C)S(=O)(=O)c1cccc(COc2ncnc3c(Cl)cc(Cl)cc23)c1	CAL PDZ FP-2 56
FC(F)Sc1ccc(NC(=S)NC2CCCCC2)cc1	miR122 inh 121
O=C(OCc1ccccc1Cl)c1cccnc1Cl	none
Cc1ccc(S(=O)(=O)c2cccc(S(=O)(=O)N3CCCC3)c2)cc1S(=O)(=O)N1CCCC1	miR122 inh 110.4
Cc1ccc(C(C#N)c2ccc3c(C(F)(F)F)cc(C(F)(F)F)nc3n2)cc1 (stereo not given)	none
Cc1ccc(N2CCN(CCCCN3C(=O)C4CCCN4C3=O)CC2)cc1 (stereo not given)	CAL PDZ FP-2 63 (no result: miR122 inh)
CC(C)CNC(=O)CSc1ccc(S(=O)(=O)N2CCN(C)CC2)cn1	CAL PDZ FP-2 39
CC(=O)c1ccc(NC(=S)N(CCCN(C)C)Cc2ccccc2)cc1	CAL PDZ FP-2 58
